# Experimental data reported in ChEMBL document CHEMBL4043069, “Streptenols F-I Isolated from the Marine-Derived Streptomyces misionensis BAT-10-03-023” (2017).
# Legend:
# Format in all cases: functional
# HT-29 = assay: Cytotoxicity against human HT-29 cells assessed as inhibition of cell growth
# Summary of the method: (§1)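 Human tumour lines were used: A-549 lung carcinoma, MDA-MB-231 breast adenocarcinoma, HT-29 colorectal carcinoma and PSN1 pancreatic adenocarcinoma. The compounds were tested across doses. GI50, the concentration giving 50% growth inhibition, was derived from dose-response data by a literature procedure. Survival was estimated with the National Cancer Institute algorithm, and three dose-response parameters were calculated.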
# A549 = assay: Cytotoxicity against human A549 cells assessed as inhibition of cell growth; summary of the method: as §1
# MDA-MB-231 = assay: Cytotoxicity against human MDA-MB-231 cells assessed as inhibition of cell growth; summary of the method: as §1
# PSN1 = assay: Cytotoxicity against human PSN1 cells assessed as inhibition of cell growth; summary of the method: as §1
smiles,measurement,setting,value
C/C=C/C=C/C(=O)CC(CCO)OCC[C@H](O)CC(=O)CC/C=C/C (some centres undefined),GI50,HT-29,28 µM
same,GI50,A549,28 µM
same,GI50,MDA-MB-231,28 µM
same,GI50,PSN1,28 µM
C/C=C/CCC(=O)C[C@@H](O)CCO,GI50,HT-29,54 µM
same,GI50,A549,54 µM
same,GI50,MDA-MB-231,54 µM
same,GI50,PSN1,54 µM
C/C=C/C=C/C(=O)CC(CCO)OCC[C@H](O)CC(=O)/C=C/C=C/C (some centres undefined),GI50,HT-29,29 µM
same,GI50,A549,29 µM
same,GI50,MDA-MB-231,29 µM
same,GI50,PSN1,29 µM
C/C=C/C=C/C(=O)C[C@@H](O)CCO,GI50,HT-29,54 µM
same,GI50,A549,54 µM
same,GI50,MDA-MB-231,54 µM
same,GI50,PSN1,54 µM
C/C=C/CCC(=O)C[C@@H](O)CCO[C@]1(CC/C=C/C)C[C@@H](O)CCO1,GI50,HT-29,28 µM
same,GI50,A549,28 µM
same,GI50,MDA-MB-231,28 µM
same,GI50,PSN1,28 µM
C/C=C/C=C/C(=O)C[C@H](CCO)OC,GI50,HT-29,49 µM
same,GI50,A549,50 µM
same,GI50,MDA-MB-231,30 µM
same,GI50,PSN1,50 µM
